Only some compounds are listed: those with a hit (about 4.6% of all), similar ones and a draw of the others.
PfM18AAP inh: PfM18AAP enzyme inhibition; recombinant PfM18AAP, H-Glu-NHMec fluorogenic cleavage; inhibition, % at 7.35 µM; hit rate 1.2% among 290,000;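 active means inhibition above the campaign mean inhibition over all tested compounds plus 3 SD, cut at about 28% in these data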
Rtt109 Vps75: C. albicans Rtt109 histone acetyltransferase inhibition; inhibition, % at 34.9 µM; AID 540336; purified Rtt109/Vps75, ThioGlo CoA-SH fluorescence, 4 h; hit rate 0.16% among 330,000;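 active means inhibition of at least 50% in every replicate; inconclusive means best replicate reaches 50% inhibition but some replicates fall short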
HDAC3 inhib: blocks human histone deacetylase 3; O15379; hit rate 0.15% among 320,000; recombinant HDAC3, fluorogenic peptide/trypsin coupled, fluorescence; inhibition, % at 8.3 µM; AID 2718; in the data active means inhibition above about 26%, passing the limit was not always enough; inconclusive means no clear call, values can overlap the other calls
FAS TE block: inhibitors of human fatty acid synthase thioesterase domain; recombinant FAS-TE, OMFH fluorogenic substrate, fluorescence endpoint; AID 602261; inhibition, % at 15 µM; hit rate 0.67% among 360,000;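 active means compounds whose normalised, plate-corrected inhibition of enzyme fluorescence in the single-dose primary screen is 50% or more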
ALR H2O2 inh: blocks human ALR sulfhydryl oxidase activity; P55789; purified ALR, DTT oxidation, H2O2 HRP-luminol luminescence; inhibition, % (no concentration beside the values); hit rate 3.8% among 290,000;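 active means mean replicate inhibition above about 79%, with every replicate also reaching it, limit read from the data; inconclusive means only one of the two criteria met; inactive means mean below limit and not every replicate reaching it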
UCH37 inh: blocks the human deubiquitinase UCH37 | Q9Y5K5 | purified proteasome/UCH37, Ub-AMC cleavage fluorescence | inhibition, % (no concentration beside the values) | hit rate 0.33% among 330,000;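 active means mean inhibition over replicate wells above about 20%, limit read from the data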
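Material: human UCH37 enzyme supplied as purified proteasome complex. Measure: % inhibition of Ub-AMC cleavage fluorescence. Medium: pH 7.4 Tris-HCl (50 mM) with ovalbumin, ATP-MgCl2, DTT. Times: 30 min preincubation with enzyme, 25 min cleavage at room temperature. Detection: AMC fluorescence intensity at 355/460 nm.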
A number is an active result.

Screening CN(C)c1ccc(C2N3CC4(C)CN2CC(C)(C3)C4O)cc1 (centres undefined) returned PfM18AAP inh inactive, Rtt109 Vps75 inactive, FAS TE block inactive, ALR H2O2 inh 99 and UCH37 inh inactive.
O=S(=O)(Nc1nc(-c2ccccc2)cs1)c1cc(Cl)ccc1Cl was read as PfM18AAP inh inactive, Rtt109 Vps75 inactive, HDAC3 inhib inactive, FAS TE block inactive, ALR H2O2 inh 90 and UCH37 inh inactive.
O=C(CSCc1ccccc1)N1CCN(c2cccc(C(F)(F)F)c2)CC1 was read as PfM18AAP inh inactive, Rtt109 Vps75 inactive, HDAC3 inhib inactive, FAS TE block inactive, ALR H2O2 inh inactive and UCH37 inh inactive.
`COc1ccc(C=NNC(=O)c2ccoc2C)cc1O` gave UCH37 inh inactive.
For O=C(CSCc1ccc([N+](=O)[O-])cc1)NN=C1CCCCCC1 the results were PfM18AAP inh inactive, Rtt109 Vps75 inactive, HDAC3 inhib inactive, FAS TE block inactive, ALR H2O2 inh 87.8 and UCH37 inh inactive.
For CC(=NNC(=O)c1cccc(NN=C(C)c2ccncc2)c1)c1ccncc1 the results were UCH37 inh inactive.
`Cc1cccc(OCCC(=O)OCC(=O)N2c3ccccc3NC(=O)C2(C)C)c1` gave FAS TE block inactive.
`Cc1ccc2oc(=O)c(/C=C(\O)c3ccccc3)nc2c1` gave PfM18AAP inh inactive, Rtt109 Vps75 inactive, HDAC3 inhib inactive, FAS TE block inactive, ALR H2O2 inh 98.2 and UCH37 inh inactive.
`CCOC(=O)C1CCN(S(=O)(=O)c2cccc(-c3cn4cccc(C)c4n3)c2)CC1` gave PfM18AAP inh inactive, Rtt109 Vps75 inactive, HDAC3 inhib inactive, FAS TE block inactive, ALR H2O2 inh inactive and UCH37 inh inactive.
`Cc1ccc(S(=O)(=O)N(C)N=C/C=C/c2ccccc2)cc1` gave UCH37 inh inactive.
Screening Cc1ccc(C(=O)Cn2cncn2)cc1 returned PfM18AAP inh inactive, Rtt109 Vps75 inactive, HDAC3 inhib inactive, FAS TE block inactive, ALR H2O2 inh inactive and UCH37 inh inactive.
Cc1cc(C)cc(NC2=CC(=O)CC(c3ccco3)C2)c1 (centres undefined) was read as PfM18AAP inh inactive, Rtt109 Vps75 inactive, HDAC3 inhib inactive, FAS TE block inactive, ALR H2O2 inh inactive and UCH37 inh inactive.
`Cc1nc2ccccc2c(=O)n1N=Cc1ccc(F)cc1` gave UCH37 inh inactive.
For CN(C1=C(NC(=O)c2ccccc2)C(=O)c2ccccc2C1=O)C1CCS(=O)(=O)C1 (centres undefined) the results were PfM18AAP inh inactive, Rtt109 Vps75 inactive, HDAC3 inhib inactive, FAS TE block inactive and UCH37 inh 49.
`CC(=NNC(=O)c1ccoc1C)c1cccc(NC(=O)C(F)(F)F)c1` gave UCH37 inh inactive.
Screening CCOc1cc(-c2cc(-c3ccc(C)cc3)nc(N)c2C#N)ccc1O returned PfM18AAP inh inactive, Rtt109 Vps75 inactive, HDAC3 inhib inactive, FAS TE block inactive, ALR H2O2 inh inactive and UCH37 inh inactive.
Screening O=C(O)c1cccc(Cn2c(Cl)c(C=NNC(=O)c3cc4ccccc4cc3O)sc2=O)c1 returned UCH37 inh 22.
COc1cc(C2C3C(=O)N(c4ccccc4)C(=O)C3ON2c2ccccc2)cc(OC)c1OC (centres undefined) was read as PfM18AAP inh inactive, Rtt109 Vps75 inactive, HDAC3 inhib inactive, FAS TE block inactive, ALR H2O2 inh inactive and UCH37 inh inactive.
Cc1onc(-c2ccccc2Cl)c1C(=O)NC(=S)Nc1ccccc1C(N)=O was read as PfM18AAP inh inactive, Rtt109 Vps75 inactive, HDAC3 inhib inactive, FAS TE block inactive, ALR H2O2 inh 95 and UCH37 inh inactive.
For Cc1csc(Nc2ccccc2)[n+]1C the results were PfM18AAP inh inactive, Rtt109 Vps75 inactive, HDAC3 inhib inactive, FAS TE block inactive, ALR H2O2 inh 98 and UCH37 inh inactive.
CN1CCCC1CCNc1ccc2sc3ccccc3c(=O)c2c1 (centres undefined) was read as Rtt109 Vps75 inactive, HDAC3 inhib inactive, FAS TE block inactive, ALR H2O2 inh 98 and UCH37 inh inactive.
For O=C(NN=Cc1ccc(Br)cc1)c1cc[n+](Cc2ccccc2)cc1 the results were UCH37 inh inactive.
CC(=NNC(=O)CCC(=O)NCc1ccccc1)c1ccc([N+](=O)[O-])cc1 was read as UCH37 inh inactive.
Screening C=C(C)CNC(=S)NN=Cc1ccc([N+](=O)[O-])cc1 returned UCH37 inh inactive.
Clc1ccc(C=Nc2c(-c3ccco3)nc3ccccn23)cc1 was read as UCH37 inh inactive.
CC(=O)N1CCc2cc(N=NC3=C(O)CC(C)(C)CC3=O)ccc21 was read as PfM18AAP inh inactive, Rtt109 Vps75 inactive, HDAC3 inhib inactive, FAS TE block inactive, ALR H2O2 inh inactive and UCH37 inh 24.
`COc1ccc(C=NNc2nc3ccccc3[nH]2)cc1OC` gave UCH37 inh inactive.
Screening O=C(O)CC1SC(=NN=Cc2ccc([N+](=O)[O-])cc2)N(c2ccc(O)cc2)C1=O (centres undefined) returned UCH37 inh inactive.
COc1cc(-c2cc(-c3ccc(O)cc3)nc(N)c2C#N)ccc1O was read as PfM18AAP inh inactive, Rtt109 Vps75 inactive, HDAC3 inhib inactive, FAS TE block inactive, ALR H2O2 inh 96.7 and UCH37 inh inactive.
`O=C1N/C(=N\S(=O)(=O)c2ccccc2)S/C1=C\c1cc([N+](=O)[O-])ccc1O` gave PfM18AAP inh inactive, Rtt109 Vps75 inactive, HDAC3 inhib inactive, FAS TE block inactive and ALR H2O2 inh inactive.
CC1CC(c2ccccc2)n2nc(NC(=O)c3ccco3)nc2N1 (centres undefined) was read as PfM18AAP inh inactive, Rtt109 Vps75 inactive, HDAC3 inhib inactive, FAS TE block inactive, ALR H2O2 inh inactive and UCH37 inh inactive.
`Nc1cccc(C(=O)Nc2ccc3nc(-c4cccnc4)[nH]c3c2)c1` gave PfM18AAP inh inactive, Rtt109 Vps75 inactive, HDAC3 inhib inactive, FAS TE block inactive, ALR H2O2 inh 99 and UCH37 inh inactive.
`Cc1ccc(C(=O)NC(=S)NNS(=O)(=O)c2ccccc2)cc1` gave PfM18AAP inh inactive, Rtt109 Vps75 inactive, HDAC3 inhib inactive, FAS TE block inactive, ALR H2O2 inh 98 and UCH37 inh inactive.
Oc1ccc(C=NN2CCN(c3ccccn3)CC2)cc1 was read as UCH37 inh inactive.
For CCOc1ccc(-n2c(Cc3cc(=O)[nH]c(=O)[nH]3)nnc2SC(C)C(=O)OC)cc1 (centres undefined) the results were PfM18AAP inh inactive, Rtt109 Vps75 inactive, HDAC3 inhib inactive, FAS TE block inactive, ALR H2O2 inh 93 and UCH37 inh inactive.
Screening O=C(COc1ccc(Cl)cc1Cl)NCc1ccco1 returned PfM18AAP inh inactive, Rtt109 Vps75 inactive, HDAC3 inhib inactive, FAS TE block inactive, ALR H2O2 inh inactive and UCH37 inh inactive.
